Tests used:
[1] = target: Aminopeptidase N (Homo sapiens) (UniProt P15144); assay: In vitro inhibition of aminopeptidase N (APN) activity in intact U937 cells in presence of Ala-pNA and 10e-3 M concentration of compound; type: cell-based; settings: U-937
Outline: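 Intact U937 cells (5 × 10⁵) incubated 15 min at 37 °C in 0.1 mL peptidase buffer with Ala-pNA (0.5 mg/mL) and compound at 10^-3 M. pNA release read at 405 nm. Remaining activity expressed as percent of uninhibited control; mean of three to ten experiments ± SD.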
Target sequence in this assay (P15144 whole entry): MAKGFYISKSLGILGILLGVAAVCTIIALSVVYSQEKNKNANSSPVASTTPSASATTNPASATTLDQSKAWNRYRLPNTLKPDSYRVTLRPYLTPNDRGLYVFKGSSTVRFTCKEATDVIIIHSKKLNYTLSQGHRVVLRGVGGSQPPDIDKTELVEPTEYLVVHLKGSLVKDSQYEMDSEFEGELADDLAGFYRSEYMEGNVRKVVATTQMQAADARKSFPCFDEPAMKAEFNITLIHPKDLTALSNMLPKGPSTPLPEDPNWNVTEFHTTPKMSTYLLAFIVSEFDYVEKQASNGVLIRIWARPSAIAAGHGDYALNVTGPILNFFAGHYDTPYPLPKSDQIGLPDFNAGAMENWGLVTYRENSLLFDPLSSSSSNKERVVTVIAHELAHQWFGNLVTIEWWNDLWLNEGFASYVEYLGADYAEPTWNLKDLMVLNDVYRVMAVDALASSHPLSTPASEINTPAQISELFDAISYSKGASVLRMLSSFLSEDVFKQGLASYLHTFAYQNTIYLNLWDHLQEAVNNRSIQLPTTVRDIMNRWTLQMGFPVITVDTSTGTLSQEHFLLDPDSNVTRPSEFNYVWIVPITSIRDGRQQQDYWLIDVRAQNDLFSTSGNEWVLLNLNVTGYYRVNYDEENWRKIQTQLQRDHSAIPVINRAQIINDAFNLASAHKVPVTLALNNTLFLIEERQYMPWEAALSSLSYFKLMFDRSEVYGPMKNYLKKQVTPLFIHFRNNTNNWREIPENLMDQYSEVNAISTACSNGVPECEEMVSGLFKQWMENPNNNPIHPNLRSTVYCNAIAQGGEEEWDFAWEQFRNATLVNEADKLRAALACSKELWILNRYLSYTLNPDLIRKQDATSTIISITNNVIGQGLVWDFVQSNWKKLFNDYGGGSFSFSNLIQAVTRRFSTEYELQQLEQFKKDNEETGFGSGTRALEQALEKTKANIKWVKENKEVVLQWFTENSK

U-937 = assay: In vitro cytotoxicity towards U937 cell growth was evaluated after 3 days of incubation (10e-4 M); type: functional, Homo sapiens
Outline: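 Human monoblastic U937 cells in RPMI 1640 with 10% heat-inactivated FCS, 5% CO2, 37 °C; seeded at 0.5 × 10⁵ cells/mL in fresh medium and exposed continuously to 10^-4 M compound for 3 days. Cells then washed twice and counted, and viability determined by trypan blue exclusion.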

[2] = target: Aminopeptidase N (Homo sapiens) (UniProt P15144); assay: Inhibitory concentration of compound towards cell surface aminopeptidase N (APN/CD13) on human U937 cells
Target sequence in this assay (P15144 whole entry, looked up): as the sequence (P15144 whole entry) above

[3] = target: T1, Aminopeptidase N (Sus scrofa) (UniProt P15145); assay: Inhibition of cell surface aminopeptidase N (APN/CD13) at 0.3*10e-3 M compound concentration
T1 sequence (whole entry): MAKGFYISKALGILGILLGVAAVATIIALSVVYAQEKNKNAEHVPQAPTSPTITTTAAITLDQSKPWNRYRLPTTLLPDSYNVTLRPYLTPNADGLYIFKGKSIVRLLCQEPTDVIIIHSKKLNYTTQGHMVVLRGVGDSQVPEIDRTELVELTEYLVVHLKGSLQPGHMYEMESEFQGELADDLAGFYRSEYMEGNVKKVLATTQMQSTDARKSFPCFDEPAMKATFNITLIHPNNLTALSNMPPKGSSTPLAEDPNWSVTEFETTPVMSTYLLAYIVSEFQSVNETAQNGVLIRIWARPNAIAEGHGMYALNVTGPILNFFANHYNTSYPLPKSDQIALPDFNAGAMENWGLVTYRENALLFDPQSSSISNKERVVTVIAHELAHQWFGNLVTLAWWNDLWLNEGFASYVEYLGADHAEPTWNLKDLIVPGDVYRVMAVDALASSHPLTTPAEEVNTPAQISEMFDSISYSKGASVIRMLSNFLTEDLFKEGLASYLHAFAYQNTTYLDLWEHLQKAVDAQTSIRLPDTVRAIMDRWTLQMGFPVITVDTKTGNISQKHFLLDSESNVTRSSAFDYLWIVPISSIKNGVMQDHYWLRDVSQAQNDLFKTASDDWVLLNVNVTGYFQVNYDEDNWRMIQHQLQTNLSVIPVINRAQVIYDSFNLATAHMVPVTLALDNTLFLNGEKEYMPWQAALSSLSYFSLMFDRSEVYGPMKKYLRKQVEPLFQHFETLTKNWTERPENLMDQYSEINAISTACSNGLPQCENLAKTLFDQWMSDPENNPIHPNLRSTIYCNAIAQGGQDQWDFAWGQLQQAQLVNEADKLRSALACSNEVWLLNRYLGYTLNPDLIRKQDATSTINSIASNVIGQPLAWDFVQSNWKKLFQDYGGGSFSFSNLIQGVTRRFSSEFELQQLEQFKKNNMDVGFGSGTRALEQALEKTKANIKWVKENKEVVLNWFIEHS

[4] = target: T2, Neprilysin (Rattus norvegicus) (UniProt P07861); assay: Inhibition of neutral endopeptidase (NEP[…]) at 0.3*10e-3 M compound concentration
T2 sequence (whole entry): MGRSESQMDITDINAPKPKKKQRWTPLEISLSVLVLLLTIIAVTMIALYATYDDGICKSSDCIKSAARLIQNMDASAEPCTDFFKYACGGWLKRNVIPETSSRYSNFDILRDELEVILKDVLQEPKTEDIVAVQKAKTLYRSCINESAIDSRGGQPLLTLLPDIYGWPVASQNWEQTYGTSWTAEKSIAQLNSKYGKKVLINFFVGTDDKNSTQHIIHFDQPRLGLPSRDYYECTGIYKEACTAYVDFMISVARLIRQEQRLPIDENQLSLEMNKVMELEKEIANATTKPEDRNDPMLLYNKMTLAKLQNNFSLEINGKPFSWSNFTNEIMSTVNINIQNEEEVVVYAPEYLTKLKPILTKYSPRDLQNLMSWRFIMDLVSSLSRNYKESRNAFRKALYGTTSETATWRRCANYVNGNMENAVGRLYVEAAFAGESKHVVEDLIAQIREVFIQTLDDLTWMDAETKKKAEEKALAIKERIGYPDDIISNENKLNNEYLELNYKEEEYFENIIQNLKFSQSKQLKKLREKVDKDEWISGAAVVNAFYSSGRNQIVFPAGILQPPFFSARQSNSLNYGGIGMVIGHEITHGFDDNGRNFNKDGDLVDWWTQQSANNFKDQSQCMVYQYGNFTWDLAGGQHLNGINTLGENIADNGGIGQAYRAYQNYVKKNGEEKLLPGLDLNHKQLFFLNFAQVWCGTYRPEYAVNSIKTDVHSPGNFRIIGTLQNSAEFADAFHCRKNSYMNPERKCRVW

O=c1c([N+](=O)[O-])c(-c2ccccc2)oc2ccccc12
inhibition [1]: 30%
Cytotoxicity (U-937): <10%

O=C(O)Cc1cccc2c(=O)c([N+](=O)[O-])c(-c3ccccc3)oc12
inhibition [1]: 68%
Cytotoxicity (U-937): <10%

O=CCc1cccc2c(=O)c([N+](=O)[O-])c(-c3ccccc3)oc12
inhibition [1]: 51%
Cytotoxicity (U-937): >40%

COc1ccc([N+](=O)[O-])c(-c2oc3c(CC(=O)O)cccc3c(=O)c2[N+](=O)[O-])c1
inhibition [1]: 80%
Cytotoxicity (U-937): <10%

O=C(O)Cc1cccc2c(=O)c([N+](=O)[O-])c(-c3ccccc3OCc3ccccc3)oc12
inhibition [1]: 76%
Cytotoxicity (U-937): >55%

COCOC(=O)Cc1cccc2c(=O)c([N+](=O)[O-])c(-c3ccccc3[N+](=O)[O-])oc12
inhibition [1]: 48%
Cytotoxicity (U-937): >85%

O=C(O)Cc1cccc2c(=O)c([N+](=O)[O-])c(-c3ccccc3[N+](=O)[O-])oc12
inhibition [1]: 88%
Cytotoxicity (U-937): <10%
IC50 [2]: 25 µM

COCOC(=O)Cc1cccc2c(=O)c([N+](=O)[O-])c(-c3ccccc3OCc3ccccc3)oc12
inhibition [1]: 32%
Cytotoxicity (U-937): >95%

COc1cc(-c2oc3cc(O)cc(O)c3c(=O)c2O)ccc1O
inhibition [3]: 73%
inhibition [4]: 49%

Cl.Nc1c(-c2ccccc2)oc2c(CC(=O)O)cccc2c1=O
inhibition [1]: 33%
Cytotoxicity (U-937): <10%

O=C(O)Cc1cccc2c(=O)c([N+](=O)[O-])c(-c3ccccc3C(=O)OCc3ccccc3)oc12
inhibition [1]: 77%
Cytotoxicity (U-937): >40%

O=c1c([N+](=O)[O-])c(-c2ccccc2[N+](=O)[O-])oc2ccccc12
inhibition [1]: < 5%
Cytotoxicity (U-937): >40%

O=c1cc(-c2ccccc2)oc2cc(O)c(O)c(O)c12
inhibition [3]: 57%
inhibition [4]: 36%

COCOC(=O)Cc1cccc2c(=O)c3c(oc12)-c1ccccc1OC(=O)N3
inhibition [1]: 25%
Cytotoxicity (U-937): >95%

COc1ccc(-c2oc3c(CC(=O)O)cccc3c(=O)c2[N+](=O)[O-])cc1[N+](=O)[O-]
inhibition [1]: 61%
Cytotoxicity (U-937): <10%

O=C(O)Cc1cccc2c(=O)cc(-c3ccccc3)oc12 [MITOFLAXONE]
inhibition [1]: 30%
Cytotoxicity (U-937): <10%

O=C(O)Cc1cccc2c(=O)c3c(oc12)-c1ccccc1OC(=O)N3
inhibition [1]: 19%
Cytotoxicity (U-937): 30%

COc1cccc(-c2oc3c(CC(=O)O)cccc3c(=O)c2[N+](=O)[O-])c1[N+](=O)[O-]
inhibition [1]: 75%
Cytotoxicity (U-937): <10%

O=c1cc(-c2ccccc2)oc2ccccc12 [FLAVONE]
inhibition [1]: 5%
Cytotoxicity (U-937): <10%

O=C(O)Cc1cccc2c(=O)c([N+](=O)[O-])c(-c3ccccc3Cl)oc12
inhibition [1]: 76%
Cytotoxicity (U-937): 30%

O=C(O)Cc1cccc2c(=O)c([N+](=O)[O-])c(-c3ccc([N+](=O)[O-])cc3)oc12
inhibition [1]: 63%
Cytotoxicity (U-937): <10%

O=c1c(O)c(-c2ccc(O)c(O)c2)oc2cc(O)cc(O)c12
inhibition [3]: 73%
inhibition [4]: 49%

C=CCc1cccc2c(=O)c([N+](=O)[O-])c(-c3ccccc3[N+](=O)[O-])oc12
inhibition [1]: 16%
Cytotoxicity (U-937): <10%

COC(=O)Cc1cccc2c(=O)c([N+](=O)[O-])c(-c3ccccc3)oc12
inhibition [1]: < 5%
Cytotoxicity (U-937): <10%

O=C(O)Cc1cccc2c(=O)c([N+](=O)[O-])c(-c3cccc([N+](=O)[O-])c3)oc12
inhibition [1]: 44%
Cytotoxicity (U-937): <10%

COC(=O)c1ccccc1-c1oc2c(CC(=O)O)cccc2c(=O)c1[N+](=O)[O-]
inhibition [1]: 66%
Cytotoxicity (U-937): <10%

O=C(O)Cc1cccc2c(O)c3nc4ccccc4c-3oc12
inhibition [1]: 10%
Cytotoxicity (U-937): 30%

COCOC(=O)Cc1cccc2c(=O)c(N)c(-c3ccccc3O)oc12
inhibition [1]: 19%
Cytotoxicity (U-937): >65%

O=C(O)Cc1cccc2c(=O)c3c(oc12)-c1ccccc1NC(=O)N3
inhibition [1]: 8%
Cytotoxicity (U-937): <10%

CC(C)C[C@H](NC(=O)[C@@H](O)[C@H](N)Cc1ccccc1)C(=O)O [UBENIMEX]
inhibition [1]: 85%
Cytotoxicity (U-937): >40%

COc1ccc(-c2oc3c(CC(=O)O)cccc3c(=O)c2[N+](=O)[O-])cc1
inhibition [1]: 64%
Cytotoxicity (U-937): >40%

O=C(O)Cc1cccc2c(=O)cc(-c3ccccc3[N+](=O)[O-])oc12
inhibition [1]: 83%
Cytotoxicity (U-937): >80%

COc1ccccc1-c1oc2c(CC(=O)O)cccc2c(=O)c1[N+](=O)[O-]
inhibition [1]: 69%
Cytotoxicity (U-937): >20%

Reference: ChEMBL document CHEMBL1145072, “Synthesis and biological evaluation of novel flavone-8-acetic acid derivatives as reversible inhibitors of aminopeptidase N/CD13” (J Med Chem, 2003)
